Source: PubChem
SR-BI DiI-HDL act: SR-BI HDL lipid transfer activation; CHO ldlA[mSR-BI] cells, DiI-HDL uptake fluorescence, 3 h; 100 = double the neutral-control signal; activation, % at 12.5 µM; 320,000 compounds, 0.096% hits;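 active = mean replicate activation of at least 60% and every replicate at or above 60%; inconclusive = mean or all-replicate condition met, but not both; inactive = mean below 60% and not all replicates reaching 60%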;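 note: 0% = median plate neutral-control signal and 100% = twice that signal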
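System: CHO ldlA[mSR-BI] cells / Medium: HEPES-buffered (25 mM, pH 7.4) F12 plus 0.5% BSA / Probe or stimulus: labelled HDL, 10 µg/mL / Doses: single compound concentration, delivered by pin transfer / Schedule: 3 h, 37 °C / Measured by: DiI fluorescence, bottom read / Measure: cell-associated DiI fluorescence as measure of HDL uptake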
SR-BI DiI inh: inhibitors of mouse SR-BI mediated HDL lipid uptake. Q61009. ldlA[mSR-BI] CHO cells, DiI-HDL uptake fluorescence, 3 h. inhibition, % at 12.5 µM. 320,000 compounds, 0.96% hits. AID 488896;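 active = mean replicate inhibition of at least 70% and a set share of replicates each scoring 70 or more; inconclusive = meets just one of the two criteria; inactive = fails both criteria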;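 note: 0% = median of neutral control wells and 100% = median of positive control wells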
Target sequence (Q61009 whole entry, looked up): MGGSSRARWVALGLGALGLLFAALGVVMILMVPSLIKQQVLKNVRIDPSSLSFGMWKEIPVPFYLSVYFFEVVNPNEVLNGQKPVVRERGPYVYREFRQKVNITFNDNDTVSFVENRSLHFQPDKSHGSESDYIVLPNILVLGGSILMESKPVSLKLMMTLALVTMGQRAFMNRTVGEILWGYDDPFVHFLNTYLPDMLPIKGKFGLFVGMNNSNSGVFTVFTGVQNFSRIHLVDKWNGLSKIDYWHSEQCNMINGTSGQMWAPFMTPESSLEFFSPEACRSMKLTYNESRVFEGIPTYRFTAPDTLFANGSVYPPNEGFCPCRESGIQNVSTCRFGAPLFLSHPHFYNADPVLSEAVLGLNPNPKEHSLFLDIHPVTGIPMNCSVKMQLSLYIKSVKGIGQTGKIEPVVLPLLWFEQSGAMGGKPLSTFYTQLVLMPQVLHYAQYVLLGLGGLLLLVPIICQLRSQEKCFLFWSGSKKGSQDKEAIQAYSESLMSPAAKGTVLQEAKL
rRNA inh HTS: inhibits bacterial ribosomal RNA function over humanized ribosomes | 350,000 compounds, 1.6% hits | E. coli WT GFP vs humanized-ribosome RFP mutants, fluorescence, 24 h; hits give low values; DMSO median 0, no signal -100 | GFP signal change (wild-type ribosome), % (concentration not given with the values);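 active = significant combined selectivity score with lowered wild-type GFP, culture density cut under 30%, mutant RFP and density less affected; inactive = any of these conditions unmet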
PvdQ acylase: P. aeruginosa PvdQ acylase inhibition. purified PvdQ acylase, fluorescence plate reader. inhibition, % at 10 µM. 340,000 compounds, 0.063% hits. AID 488965; in the data active = inhibition above about 30%, passing the limit was not always enough; inconclusive = no clear call, values can overlap the other calls;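 note: 0% = vehicle neutral wells and 100% = reference inhibitor wells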
dFosB act: activators of mouse delta FosB homodimer; AID 493131; P13346; activation, % at 25 µM; purified delta FosB, TAMRA-CDK5 oligo fluorescence polarization; percent of positive-control signal above neutral wells; 340,000 compounds, 0.99% hits;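 active = mean activation above about 17%, with every replicate also reaching it, limit read from the data, passing the limit was not always enough; inconclusive = only one of the two conditions met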
Xi reactivation: activators of X-chromosome reactivation in mouse fibroblasts; activation, % at 7.58 µM; 360,000 compounds, 0.055% hits; XiGFP mouse fibroblasts, % GFP-positive cells imaging, 3 d; cells co-treated with 5-aza-dC sensitizer; scaled so ellipticine positive control = 100%;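 active = mean normalized replicate activation at least 10% and every replicate at or above 10%; inconclusive = only one of the two criteria met; inactive = mean below 10% and not all replicates reach 10%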;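 note: 0% = median of on-plate neutral control wells and 100% = ellipticine 6 µM median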
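System: SV40-immortalized XiGFP fibroblast cells, line 68-5-11 / Incubation: 3-day compound exposure, then 15 min fixation at room temperature / Compound: single concentration per compound, delivered by pin transfer / Buffer or medium: DMEM plus 5-aza-dC sensitizer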
AID977621: growth inhibition of wild-type GFP E. coli, dose response, H69 mutant RFP, cherry-pick | shares compounds with rRNA inh HTS | E. coli wild-type GFP strain growth, fluorescence, 24 h | activity change, negative = inhibition at 50 µM | 1,900 tested, under 10 active;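 active = Wild-type ribosome reporter drop at least double the humanized mutant ribosome reporter drop, growth loss under a set limit; inconclusive = no clear call, values can overlap the other calls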;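 note: wild-type GFP and H69 mutant RFP strains grown together 50/50 in each well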
AID977628: E. coli growth inhibition, wild-type GFP versus h24 humanized RFP strain, dose response, h24 mutant RFP vs wild-type GFP, cherry-pick. shares compounds with rRNA inh HTS. 1,900 tested, under 10 active. E. coli WT GFP strain growth, fluorescence, 24 h. AID 977628. activity change, negative = inhibition at 50 µM;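 active = compound lowering the normal-ribosome reporter at least twice as much as the humanized-ribosome reporter, growth loss under a set limit; inconclusive = no clear call, values can overlap the other calls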;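 note: wild-type GFP and h24 humanized RFP strains co-cultured 1 to 1 per well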
Numbers without * were called inactive; ! = repeats disagree. Hits are enriched below; roughly 2.6% of the tested compounds scored in any of these assays.

For CC(=O)c1ccc(NC(=O)C2CCCN(S(=O)(=O)c3c(C)[nH]c(=O)[nH]c3=O)C2)cc1 (stereo not given) the results were SR-BI DiI-HDL act 13.5, SR-BI DiI inh -13.5, rRNA inh HTS 8.5, PvdQ acylase -21.3, dFosB act -7.4 and Xi reactivation 0.0.
For C[C@]12C(=O)N(c3ccc(F)cc3)C(=O)N1[C@@H]1c3ccccc3OC[C@@H]1[C@H]2c1ccccc1 the results were SR-BI DiI-HDL act -16.6, SR-BI DiI inh 16.6, rRNA inh HTS -24.8*, PvdQ acylase -4.1, dFosB act -0.2, Xi reactivation 0.2, AID977621 0.484 and AID977628 -14.6.
For CCOC(=O)N1CCC(Nc2ncnc3c2cnn3-c2ccccc2)CC1 the results were SR-BI DiI-HDL act -3.7, SR-BI DiI inh 3.7, PvdQ acylase -1.1 and dFosB act -11.0.
O=C(C[C@@H]1CC[C@@H]2[C@H](COC[C@H](O)CN2C(=O)Nc2ccc(Cl)cc2)O1)NCc1ccncn1 was read as rRNA inh HTS -22.1*, Xi reactivation -0.1, AID977621 -5.26 and AID977628 inconclusive.
For O=C(COC(=O)[C@@H]1CCCN1S(=O)(=O)c1ccccc1F)c1ccccc1 the results were SR-BI DiI-HDL act 12.4, SR-BI DiI inh -12.4, rRNA inh HTS -15.7*, PvdQ acylase -9.0, dFosB act 0.3, Xi reactivation 0.0, AID977621 -6.63 and AID977628 inconclusive.
Screening Cc1ccccc1COc1ccc(-c2nn[nH]n2)cc1 returned SR-BI DiI-HDL act 30.0, SR-BI DiI inh -30.0, rRNA inh HTS -25.4*, PvdQ acylase -19.8, dFosB act -7.8, Xi reactivation 0.0 and AID977621 inconclusive.
COc1cccc(-c2csc(N3CCN(C(=S)Nc4ccccc4)CC3)n2)c1 was read as SR-BI DiI-HDL act -67.9, SR-BI DiI inh 67.9, PvdQ acylase -9.4 and dFosB act 0.9.
Screening O=C(C[C@H]1CC[C@H]2[C@@H](COC[C@@H](O)CN2C(=O)Nc2ccc(Cl)cc2)O1)N1CCCCC1 returned rRNA inh HTS -17.6*, Xi reactivation 0.2 and AID977628 inconclusive.
Screening COc1ccc(-c2nnc(COc3ccc(Br)cc3C)o2)cc1 returned rRNA inh HTS -18.6*, Xi reactivation 0.0, AID977621 inconclusive and AID977628 inconclusive.
O=C(COC(=O)c1ccccc1O)NCCC1=CCCCC1 was read as SR-BI DiI-HDL act 15.3, SR-BI DiI inh -15.3, rRNA inh HTS -21.8*, PvdQ acylase -11.2, dFosB act -7.2, Xi reactivation 0.0, AID977621 -13.6 and AID977628 inconclusive.
`O=C(OCC(=O)N1CCOCC1)c1cccc(S(=O)(=O)N2CCCc3ccccc32)c1` gave SR-BI DiI-HDL act -9.9, SR-BI DiI inh 9.9, rRNA inh HTS -17.8*, PvdQ acylase 2.3, dFosB act 0.4, Xi reactivation 0.1, AID977621 -8.21 and AID977628 inconclusive.
For CCOC(=O)c1ccccc1NC(=O)COC(=O)CCC(=O)c1ccc(C)cc1 the results were SR-BI DiI-HDL act 0.6, SR-BI DiI inh -0.6, rRNA inh HTS -1.5, PvdQ acylase -7.9, dFosB act -14.6 and Xi reactivation -0.1.
`COc1cc(C(=O)NC(=S)Nc2ccc3c(c2)OCO3)cc(OC)c1OC` gave SR-BI DiI-HDL act -37.3, SR-BI DiI inh 37.3, rRNA inh HTS 13.1, PvdQ acylase -5.1, dFosB act -4.0 and Xi reactivation 0.0.
CN1c2ccc(C#Cc3cccnc3)cc2[C@@H]2[C@@H](CCN2C(=O)c2cccc(F)c2)[C@H]1CO was read as rRNA inh HTS -38.5*, Xi reactivation 0.2 and AID977621 2.55.
Screening O=C1c2ccccc2CSc2c(O)cccc21 returned rRNA inh HTS -31.4*, Xi reactivation -0.1, AID977621 -10 and AID977628 -11.3.
`CC1Sc2ccc(S(=O)(=O)NCc3ccccc3)cc2NC1=O` (stereo not given) gave SR-BI DiI-HDL act 16.0, SR-BI DiI inh -15.9, rRNA inh HTS -21.2*, PvdQ acylase 4.6, dFosB act -6.2, Xi reactivation 0.0 and AID977621 -13.6.
Screening Cn1nc(C(C)(C)C)cc1C(=O)NCc1cc(F)cc2c1OCOC2 returned SR-BI DiI-HDL act -18.4, SR-BI DiI inh 18.4, rRNA inh HTS -2.4, PvdQ acylase -18.8, dFosB act -12.3 and Xi reactivation 0.2.
`CN1/C(=C\C=N\O)C(C)(C)c2ccccc21` gave SR-BI DiI-HDL act 1.0, SR-BI DiI inh -1.0, rRNA inh HTS 5.8, PvdQ acylase -1.3, dFosB act 3.6 and Xi reactivation 0.3.
Screening CCCC1CCC(c2ccc(C(N)=O)cc2)CC1 (stereo not given) returned SR-BI DiI-HDL act 36.9, SR-BI DiI inh -37.0, PvdQ acylase -0.6 and dFosB act 6.8.
`Cc1ccc(-c2nc(CSCC(=O)Nc3cc(C)on3)c(C)o2)cc1` gave SR-BI DiI-HDL act 2.5, SR-BI DiI inh -2.5, rRNA inh HTS 3.5, PvdQ acylase -4.9, dFosB act -5.9 and Xi reactivation 1.1.
Screening O=C1SCCC1NS(=O)(=O)c1ccc([N+](=O)[O-])cc1 (stereo not given) returned SR-BI DiI-HDL act 7.6, SR-BI DiI inh -7.6, rRNA inh HTS 0.2, PvdQ acylase -2.9, dFosB act -4.9 and Xi reactivation -0.1.
CCOCCCNC(=S)N1CCCN(c2nc3c(C)c(C)ccc3cc2C#N)CC1 was read as SR-BI DiI-HDL act -59.3, SR-BI DiI inh 59.3, rRNA inh HTS 2.9, PvdQ acylase -20.2, dFosB act -9.4 and Xi reactivation 0.0.
